ChEMBL document CHEMBL2029259, “Design, synthesis, and biological evaluation of novel conformationally constrained inhibitors targeting epidermal growth factor receptor threonine⁷⁹⁰ → methionine⁷⁹⁰ mutant” (J Med Chem, 2012)
Active and inactive are the calls of the source. The rule behind the calls is not given here.

Experiments:
[1] = target: T1, Epidermal growth factor receptor (Homo sapiens, UniProt P00533); test: Inhibition of EGFR after 1.5 hr by FRET assay
[2] = target: T2, Epidermal growth factor receptor (Homo sapiens, UniProt P00533, T790M); test: Inhibition of EGFR T790M mutant after 1.5 hr by FRET assay; assay type: protein assay
[3] = target: T3, Epidermal growth factor receptor (Homo sapiens, UniProt P00533, L858R); test: Inhibition of EGFR L858R mutant after 1.5 hr by FRET assay; assay type: protein assay
[4] = target: T4, Epidermal growth factor receptor (Homo sapiens, UniProt P00533, L861Q); test: Inhibition of EGFR L861Q mutant after 1.5 hr by FRET assay; assay type: protein assay
[5] = target: T5, Epidermal growth factor receptor (Homo sapiens, UniProt P00533, L858R/T790M); test: Inhibition of EGFR L858R/T790M mutant after 1.5 hr by FRET assay; assay type: protein assay
[6] = target: T1, Epidermal growth factor receptor; test: Binding affinity to EGFR
[7] = target: T2, Epidermal growth factor receptor; test: Binding affinity to EGFR T790M mutant
[8] = target: T3, Epidermal growth factor receptor; test: Binding affinity to EGFR L858R mutant
[9] = target: T4, Epidermal growth factor receptor; test: Binding affinity to EGFR L861Q mutant
[10] = target: T5, Epidermal growth factor receptor; test: Binding affinity to EGFR L858R/T790M mutant
[11] = target: Tyrosine-protein kinase Blk (Homo sapiens) (UniProt P51451); test: Binding affinity to BLK at 100 nM
[12] = target: Tyrosine-protein kinase BTK (Homo sapiens) (UniProt Q06187); test: Binding affinity to BTK at 100 nM
[13] = target: Receptor tyrosine-protein kinase erbB-2 (Homo sapiens) (UniProt P04626); test: Binding affinity to ErbB2 at 100 nM
[14] = target: Receptor tyrosine-protein kinase erbB-4 (Homo sapiens) (UniProt Q15303); test: Binding affinity to ErbB4 at 100 nM
[15] = target: Cyclin-G-associated kinase (Homo sapiens) (UniProt O14976); test: Binding affinity to GAK at 100 nM
[16] = target: Tyrosine-protein kinase TXK (Homo sapiens) (UniProt P42681); test: Binding affinity to TXK at 100 nM
A549 = test: Antiproliferative activity against human A549 cells expressing wild type EGFR coexpressing k-Ras mutant after 72 hrs by MTS assay; conditions: A549, 72 h
[17] = Antiproliferative activity against human HL7702 cells expressing wilt type EGFR after 72 hrs by MTS assay; conditions: L02, 72 h
HCC827 [18] = test: Induction of Cell cycle arrest in human HCC827 cells harboring EGFR del E746-A750 mutant assessed as G1 phase cells after 24 hrs by flow cytometry assay; assay type: functional, cell-based
Method in brief: (§1)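 Cells in six-well plates serum-starved 24 h to synchronize in G0−G1, then treated at indicated concentrations for 24 h. Lightly trypsinized and cell-cycle distribution analysed by flow cytometry.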

NCI-H1975 [19] = test: Induction of Cell cycle arrest in human NCI-H1975 cells harboring EGFR L858R/T790M mutant assessed as G1 phase cells after 24 hrs by flow cytometry assay; assay type: functional, cell-based; method in brief: as §1
NCI-H1975 [20] = test: Antiproliferative activity against human NCI-H1975 cells harboring EGFR L858R/T790M mutant assessed as inhibition of colony formation after 9 days by crystal violet staining; assay type: functional, cell-based
Method in brief: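 H1975 cells seeded at 500 cells per 6-cm dish and grown 24 h, then treated at 0.1 to 10 nM. Medium with compound replaced every 3 days. After 9 days, fixed with 4% formaldehyde and stained with 0.2% crystal violet.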

[21] = Cytotoxicity against human HLF1 cells after 72 hrs by MTS assay; assay type: cell-based; conditions: hlf1, 72 h
Method in brief: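 MTS proliferation read-out at 490 nm after 72 h exposure, cell number set to give absorbance 1.3−2.2. Six concentrations, 0.1 nM to 10 μM, at least six parallels each, repeated at least four times. IC50 from nonlinear sigmoidal dose−response fit.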

NCI-H1975 [22] = test: Antitumor activity against human NCI-H1975 cells xenografted in SCID mouse at 10 mg/kg, po administered qd for 14 days relative to control; assay type: functional, organism-based; parameters: dose 10 mg/kg
Method in brief: (§2)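 Six-week-old SCID mice inoculated s.c. in the right flank with H1975 cells (2 × 10⁶/mouse). At mean tumour volume 380−420 mm³ (10−12 days), randomized n = 6/group. Oral dosing daily for 14 days, 0.1 mL/20 g, vehicle as control. Tumours measured every other day by caliper, volume = W²(L/2). Body weight monitored. Significance p < 0.05 versus vehicle.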

NCI-H1975 [23] = test: Antitumor activity against human NCI-H1975 cells xenografted in SCID mouse at 30 mg/kg, po administered qd for 14 days relative to control; assay type: functional, organism-based; parameters: dose 30 mg/kg; method in brief: as §2
[24] = Toxicity in SCID mouse assessed as mortality at 10 mg/kg, po administered qd for 14 days relative to control; assay type: organism-based; parameters: dose 10 mg/kg, route oral; conditions: in vivo, read-out: Activity
Method in brief: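 Six-week-old SCID mice bearing subcutaneous H1975 NSCLC xenografts (2 × 10⁶ cells, right flank) were randomized at 380−420 mm³ average tumour volume (10−12 days post implantation), n = 6/group. They were dosed orally once daily for 14 days with vehicle or compound (10 or 30 mg/kg; 0.1 mL/20 g body weight). Mortality and body weight were tracked during treatment against vehicle controls.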

Mus musculus = test: Toxicity in SCID mouse assessed as weight loss at 10 mg/kg, po administered qd for 14 days relative to control; assay type: organism-based; parameters: dose 10 mg/kg, route oral; conditions: in vivo, 336 h; method in brief: as §2
HCC827 [25] = test: Induction of apoptosis in human HCC827 cells harboring EGFR del E746-A750 mutant after 48 hrs by flow cytometry assay
NCI-H1975 [26] = test: Induction of apoptosis in human NCI-H1975 cells harboring EGFR L858R/T790M mutant after 48 hrs by flow cytometry assay

T2 sequence (P00533 25-1210 T790M limits assumed): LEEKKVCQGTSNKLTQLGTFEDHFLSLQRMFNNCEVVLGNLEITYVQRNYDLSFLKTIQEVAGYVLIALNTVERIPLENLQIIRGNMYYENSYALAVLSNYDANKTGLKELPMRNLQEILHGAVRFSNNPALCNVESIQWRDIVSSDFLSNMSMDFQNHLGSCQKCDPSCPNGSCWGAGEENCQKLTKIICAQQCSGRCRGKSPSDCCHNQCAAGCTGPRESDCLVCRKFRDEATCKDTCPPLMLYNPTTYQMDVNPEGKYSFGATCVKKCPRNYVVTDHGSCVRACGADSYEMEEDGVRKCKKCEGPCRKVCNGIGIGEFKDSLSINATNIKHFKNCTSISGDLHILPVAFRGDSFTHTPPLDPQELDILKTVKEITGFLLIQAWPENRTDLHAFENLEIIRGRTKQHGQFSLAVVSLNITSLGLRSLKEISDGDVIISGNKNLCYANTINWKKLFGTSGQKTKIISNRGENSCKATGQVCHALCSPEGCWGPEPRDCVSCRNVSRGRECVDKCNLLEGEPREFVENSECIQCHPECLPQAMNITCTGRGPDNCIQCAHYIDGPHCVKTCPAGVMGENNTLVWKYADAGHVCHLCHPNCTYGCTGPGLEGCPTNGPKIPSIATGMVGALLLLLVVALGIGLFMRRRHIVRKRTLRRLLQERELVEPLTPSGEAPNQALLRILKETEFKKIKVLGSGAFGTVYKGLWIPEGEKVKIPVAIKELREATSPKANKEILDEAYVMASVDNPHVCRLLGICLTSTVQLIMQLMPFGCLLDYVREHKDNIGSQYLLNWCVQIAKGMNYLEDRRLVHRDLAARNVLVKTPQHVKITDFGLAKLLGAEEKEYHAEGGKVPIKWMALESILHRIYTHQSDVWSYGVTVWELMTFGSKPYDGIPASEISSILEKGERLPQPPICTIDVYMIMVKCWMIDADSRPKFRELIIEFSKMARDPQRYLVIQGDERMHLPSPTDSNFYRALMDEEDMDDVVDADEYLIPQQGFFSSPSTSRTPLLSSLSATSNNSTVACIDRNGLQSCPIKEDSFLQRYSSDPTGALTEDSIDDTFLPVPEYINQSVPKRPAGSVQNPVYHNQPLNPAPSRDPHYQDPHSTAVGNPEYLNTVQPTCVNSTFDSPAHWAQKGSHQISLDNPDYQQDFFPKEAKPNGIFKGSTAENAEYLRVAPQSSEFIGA
T5 sequence (P00533 25-1210 T790M/L858R limits assumed): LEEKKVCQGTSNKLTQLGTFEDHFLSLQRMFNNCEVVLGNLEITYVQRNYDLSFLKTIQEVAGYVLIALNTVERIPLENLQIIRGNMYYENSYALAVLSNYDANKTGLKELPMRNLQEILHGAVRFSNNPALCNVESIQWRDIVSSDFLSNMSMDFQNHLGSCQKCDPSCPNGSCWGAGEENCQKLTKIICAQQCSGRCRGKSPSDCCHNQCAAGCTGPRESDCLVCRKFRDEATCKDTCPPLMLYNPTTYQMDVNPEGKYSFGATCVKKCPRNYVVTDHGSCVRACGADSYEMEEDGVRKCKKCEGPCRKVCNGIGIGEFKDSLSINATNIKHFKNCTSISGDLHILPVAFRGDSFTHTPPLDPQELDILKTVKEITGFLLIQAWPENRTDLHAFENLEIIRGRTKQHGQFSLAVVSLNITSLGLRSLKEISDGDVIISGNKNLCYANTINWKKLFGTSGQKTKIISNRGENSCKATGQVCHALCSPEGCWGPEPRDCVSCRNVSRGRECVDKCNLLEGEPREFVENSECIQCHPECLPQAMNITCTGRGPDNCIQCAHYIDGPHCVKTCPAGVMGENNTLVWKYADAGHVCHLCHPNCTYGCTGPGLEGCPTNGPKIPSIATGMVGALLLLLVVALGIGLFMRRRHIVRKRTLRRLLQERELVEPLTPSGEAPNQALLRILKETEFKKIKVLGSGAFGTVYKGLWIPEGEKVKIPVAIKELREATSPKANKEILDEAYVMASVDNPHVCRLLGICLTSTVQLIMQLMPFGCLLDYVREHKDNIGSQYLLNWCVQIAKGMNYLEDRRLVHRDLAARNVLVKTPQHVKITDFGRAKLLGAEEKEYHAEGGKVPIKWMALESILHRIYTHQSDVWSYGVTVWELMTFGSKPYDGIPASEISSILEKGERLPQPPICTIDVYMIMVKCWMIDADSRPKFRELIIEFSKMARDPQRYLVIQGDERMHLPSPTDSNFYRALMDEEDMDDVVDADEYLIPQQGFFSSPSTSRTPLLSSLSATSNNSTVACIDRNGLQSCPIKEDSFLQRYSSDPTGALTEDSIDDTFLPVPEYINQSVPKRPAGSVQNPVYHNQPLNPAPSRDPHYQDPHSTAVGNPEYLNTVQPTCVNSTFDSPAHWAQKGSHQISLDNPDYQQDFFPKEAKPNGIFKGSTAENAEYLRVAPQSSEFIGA
T4 sequence (P00533 25-1210 L861Q limits assumed): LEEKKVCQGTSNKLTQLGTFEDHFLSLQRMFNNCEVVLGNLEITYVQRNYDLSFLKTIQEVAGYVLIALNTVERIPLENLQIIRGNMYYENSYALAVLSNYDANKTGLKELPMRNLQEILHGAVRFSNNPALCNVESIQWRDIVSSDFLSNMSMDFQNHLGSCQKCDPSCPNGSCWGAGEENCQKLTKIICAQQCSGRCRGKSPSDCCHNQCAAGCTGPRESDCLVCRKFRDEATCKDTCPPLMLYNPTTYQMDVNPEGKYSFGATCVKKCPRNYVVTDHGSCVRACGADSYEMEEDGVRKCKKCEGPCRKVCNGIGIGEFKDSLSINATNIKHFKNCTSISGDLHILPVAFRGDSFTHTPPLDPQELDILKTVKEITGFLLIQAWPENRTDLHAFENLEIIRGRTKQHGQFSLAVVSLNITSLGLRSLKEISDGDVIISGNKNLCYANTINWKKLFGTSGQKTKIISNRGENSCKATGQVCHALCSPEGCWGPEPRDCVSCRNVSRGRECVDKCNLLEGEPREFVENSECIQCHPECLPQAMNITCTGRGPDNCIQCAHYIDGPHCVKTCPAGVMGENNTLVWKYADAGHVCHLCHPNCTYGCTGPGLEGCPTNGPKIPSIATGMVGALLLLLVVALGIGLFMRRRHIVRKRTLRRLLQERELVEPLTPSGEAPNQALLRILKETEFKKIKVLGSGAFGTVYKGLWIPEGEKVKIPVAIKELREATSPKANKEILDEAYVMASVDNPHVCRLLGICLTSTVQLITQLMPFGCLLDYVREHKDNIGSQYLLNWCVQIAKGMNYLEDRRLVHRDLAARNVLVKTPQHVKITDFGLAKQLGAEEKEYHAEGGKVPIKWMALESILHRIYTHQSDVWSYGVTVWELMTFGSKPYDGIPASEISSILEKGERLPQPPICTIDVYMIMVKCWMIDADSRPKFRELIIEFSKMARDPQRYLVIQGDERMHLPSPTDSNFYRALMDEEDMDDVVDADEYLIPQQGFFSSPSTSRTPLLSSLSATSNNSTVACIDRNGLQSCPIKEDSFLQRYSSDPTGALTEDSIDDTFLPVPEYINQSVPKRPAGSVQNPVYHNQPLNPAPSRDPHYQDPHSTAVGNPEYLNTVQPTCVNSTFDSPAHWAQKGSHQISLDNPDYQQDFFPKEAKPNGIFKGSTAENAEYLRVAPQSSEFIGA
T1 sequence (P00533 whole entry): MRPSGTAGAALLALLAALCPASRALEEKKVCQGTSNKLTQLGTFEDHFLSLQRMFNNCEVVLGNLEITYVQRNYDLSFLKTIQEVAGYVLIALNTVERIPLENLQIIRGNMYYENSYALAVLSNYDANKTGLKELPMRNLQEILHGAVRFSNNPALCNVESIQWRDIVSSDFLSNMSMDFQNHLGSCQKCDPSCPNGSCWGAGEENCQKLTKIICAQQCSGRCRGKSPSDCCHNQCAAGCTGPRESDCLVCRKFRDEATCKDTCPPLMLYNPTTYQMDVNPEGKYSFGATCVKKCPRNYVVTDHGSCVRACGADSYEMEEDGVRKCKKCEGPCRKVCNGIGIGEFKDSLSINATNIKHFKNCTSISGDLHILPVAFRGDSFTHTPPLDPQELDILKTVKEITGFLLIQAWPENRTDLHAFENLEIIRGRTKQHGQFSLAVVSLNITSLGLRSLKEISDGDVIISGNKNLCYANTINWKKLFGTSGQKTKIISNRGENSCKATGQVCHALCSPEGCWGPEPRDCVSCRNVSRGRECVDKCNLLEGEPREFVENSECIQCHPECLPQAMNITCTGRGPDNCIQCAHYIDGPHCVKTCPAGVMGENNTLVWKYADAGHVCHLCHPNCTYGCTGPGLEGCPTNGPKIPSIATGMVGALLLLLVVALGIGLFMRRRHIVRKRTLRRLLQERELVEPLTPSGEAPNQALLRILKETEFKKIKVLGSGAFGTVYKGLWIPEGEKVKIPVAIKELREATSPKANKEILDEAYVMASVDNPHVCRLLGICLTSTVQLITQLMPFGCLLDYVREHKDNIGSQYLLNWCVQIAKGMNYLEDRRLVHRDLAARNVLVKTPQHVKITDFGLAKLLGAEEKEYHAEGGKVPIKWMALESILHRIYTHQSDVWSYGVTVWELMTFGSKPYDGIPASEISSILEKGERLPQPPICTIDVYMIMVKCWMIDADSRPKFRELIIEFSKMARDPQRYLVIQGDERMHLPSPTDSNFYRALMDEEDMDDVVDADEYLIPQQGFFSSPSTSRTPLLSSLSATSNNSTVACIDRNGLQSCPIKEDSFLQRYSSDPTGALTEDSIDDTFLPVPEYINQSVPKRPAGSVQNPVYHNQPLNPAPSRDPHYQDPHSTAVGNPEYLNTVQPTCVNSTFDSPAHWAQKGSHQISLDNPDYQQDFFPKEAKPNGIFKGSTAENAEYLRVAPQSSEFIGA

Compound: C=CC(=O)Nc1cccc(N2C(=O)N(Cc3ccccc3)Cc3cnc(Nc4ccc(N5CCN(C)CC5)cc4OC)nc32)c1
- IC50 [1]: 0.29 nM
- IC50 [2]: 0.67 nM
- IC50 [3]: 0.38 nM
- IC50 [4]: 0.72 nM
- IC50 [5]: 0.93 nM
- Kd [6]: 1.2 nM
- Kd [7]: 0.29 nM
- Kd [8]: 1.3 nM
- Kd [9]: 0.68 nM
- Kd [10]: 0.3 nM
- Activity [11]: Active
- Activity [12]: Active
- Activity [13]: Active
- Activity [14]: Active
- Activity [15]: Active
- Activity [16]: Active
- IC50 (A549): 2660 nM
- IC50 [17]: 2390 nM
- Activity (HCC827 [18]): Active
- Activity (NCI-H1975 [19]): Active
- inhibition (NCI-H1975 [20]): Dose-dependent effect
- Activity [21]: Non-toxic
- Activity (NCI-H1975 [22]): inactive
- Activity (NCI-H1975 [23]): Active
- mortality at 336 h [24]: < 5%
- Activity (Mus musculus): < 5%
- Activity (HCC827 [25]): Active
- Activity (NCI-H1975 [26]): Active
